Compound activity: PubChem BioAssay, several laboratories
Most compounds without a hit are left out; they make up all but 9.6% or so of the library.
PMI act – phosphomannose isomerase (human) activation | P34949 | purified human PMI, coupled resazurin fluorescence, 20 min; hits give high values; 1 = vehicle control, 0 substrate-free wells | activation factor at 20 µM | 0.005% of 190,000 active | AID 1214;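 active means activation factor of 2 or more at 20 µM, relative to plate controls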
Target sequence (P34949 whole entry, looked up): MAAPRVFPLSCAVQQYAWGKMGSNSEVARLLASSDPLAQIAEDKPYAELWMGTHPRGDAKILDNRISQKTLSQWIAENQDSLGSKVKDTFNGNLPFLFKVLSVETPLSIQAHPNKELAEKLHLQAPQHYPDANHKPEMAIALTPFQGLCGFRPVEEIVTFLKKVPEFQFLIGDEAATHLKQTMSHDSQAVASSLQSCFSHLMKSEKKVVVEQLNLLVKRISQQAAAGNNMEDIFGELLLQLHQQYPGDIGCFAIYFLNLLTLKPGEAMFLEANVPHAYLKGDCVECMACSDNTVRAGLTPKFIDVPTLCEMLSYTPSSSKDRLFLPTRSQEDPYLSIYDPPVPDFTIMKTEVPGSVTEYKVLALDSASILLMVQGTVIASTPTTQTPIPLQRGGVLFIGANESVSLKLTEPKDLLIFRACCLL
PMI act satM6P – increases human PMI activity with near-saturating mannose 6-phosphate. activation factor at 20 µM. 0.34% of 190,000 active. coupled PMI enzyme assay, resazurin fluorescence, 20 min; hits give high values; 1 = untreated enzyme, 0 = substrate-free blank. P34949;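 active means activation factor of 2 or more at 20 µM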
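Material: human phosphomannose isomerase with PGI, G6PDH, diaphorase coupling enzymes / Reagent: Man-6-P substrate 1.0 mM / Dosing: single compound dose of 20 µM, 1% DMSO final / Incubation: enzyme reaction with compound 20 min at room temperature / Signal: resorufin fluorescence (Ex 544/Em 590 nm) from resazurin via diaphorase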
Lmaj promast – reduces viability of Leishmania major promastigotes; resazurin fluorescence viability; inhibition, % at 10 µM; 9% of 200,000 active; AID 1063; in the data active means inhibition above about 50%;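 further: promastigotes grown with compound for 44 hours at 28 °C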
HCT116 PTEN-null – PTEN-deleted cell growth suppression; viability, % at 10 µM; HCT116 PTEN-null viability, CellTiter-Glo, 60 h; hits give low values; 1.2% of 140,000 active;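 active means viability at or below a set limit, 4 SD under the median of all tested compounds, cut at about 3.7% in these data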;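 further: PTEN knockout HCT116 line with beta catenin targeted HCT116 as companion control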
HCT116 bCat-KO – beta-catenin-lacking colon tumor cell growth suppression; HCT116 beta-catenin knockout viability, CellTiter-Glo, 60 h; hits give low values; viability, % at 10 µM; 1.5% of 140,000 active; AID 818;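 active means viability at or under a set limit, the compound median less 4 SD, cut at about 6% in these data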
Numbers stand for hits; . = inactive; / = no result given.

SMILES	PMI act	PMI act satM6P	Lmaj promast	HCT116 PTEN-null	HCT116 bCat-KO
c1ccc(C(c2ccccc2)c2noc(CN3CCC(c4ccncc4)CC3)n2)cc1	.	.	90	/	/
Cn1c(CSc2nc3ccccc3n2C)nc2ccccc21	.	.	.	.	.
CCOc1ccccc1N1CCN(C(=S)NC(=O)C23CC4CC(CC(C4)C2)C3)CC1	.	.	.	.	.
Cc1noc(C)c1S(=O)(=O)N1CCC(C(=O)NC2CCN(Cc3ccccc3)CC2)CC1	.	.	88.9	.	.
C=CCc1ccccc1OCC(O)CN1CCN(Cc2ccc3c(c2)OCO3)CC1 (stereo not drawn)	.	.	93	.	.
CCCCCCc1cc2cc(-c3nnc(-c4ccccc4OC)o3)c(=O)oc2cc1O	.	.	.	.	.
CCN(c1ccccc1)S(=O)(=O)c1cnc[nH]1	.	.	.	.	.
Cc1cc(C)cc(NC(=O)CSc2ccc(-c3cccs3)nn2)c1	.	.	72	.	.
C=C(C)CN(CC)c1nc(N)c2c(N)nc3c(c2c1C#N)CC(=O)N3C12CC3CC(CC(C3)C1)C2	.	.	90	.	.
COc1ccc(CC(=O)Nc2ccc(C(C)=O)cc2)cc1	/	/	.	/	/
COC(=O)NC(NC(=S)Nc1ccc([N+](=O)[O-])cc1)C(Cl)(Cl)Cl (stereo not drawn)	.	.	99.1	.	.
O=C(CN1CCN(S(=O)(=O)c2ccc3ccccc3c2)CC1)Nc1ccc2c(c1)CCC2	.	.	89	.	.
O=C(NCC(F)(F)F)Nc1ccccn1	.	.	.	.	.
CCC1=NN(C(=O)COc2ccccc2)C(O)(c2ccc(Br)cc2)C1 (stereo not drawn)	.	.	.	/	/
c1ccc(CCC2CCCCN2Cc2nc(-c3ccc4c(c3)OCO4)no2)nc1 (stereo not drawn)	.	.	.	/	/
Cc1cc(C)cc(NC(=O)CN2CCC(NC(=O)Cc3ccccc3)CC2)c1	.	.	.	.	.
O=C1C2=C(Nc3ccccc3SC2c2ccco2)c2ccccc21 (stereo not drawn)	.	.	99	.	.
CC(NCc1ccc(-c2ccccc2)cc1)C(O)c1ccccc1 (stereo not drawn)	.	.	99.4	.	2.8
O=C1/C(=C/c2ccccc2)CCCc2ccccc21	.	.	.	.	.
Cc1[nH]nc2c1C(c1ccsc1)C(C#N)=C(N)O2 (stereo not drawn)	.	.	57	.	.
CCc1ccc(C(C(=O)NCCOC)N(C(=O)Cn2nnc3ccccc32)c2cccnc2)cc1 (stereo not drawn)	.	.	.	.	.
CCOc1c(Cl)cc(CNCc2ccccn2)cc1OC	.	.	.	/	/
Cn1c(CN2CCCCC2)nc2cc(NC(=O)c3cccc(Br)c3)ccc21	.	.	98	.	.
CCCCC(CC)CN1C(=O)/C(=C/c2ccncc2)SC1=S (stereo not drawn)	.	.	97	.	.
COc1ccc(S(=O)(=O)N2CCCCCC2)cc1NC(=O)c1c2c(nc3ccccc13)CCN(Cc1ccccc1)C2	.	.	54	.	.
SMILES	PMI act	PMI act satM6P	Lmaj promast	HCT116 PTEN-null	HCT116 bCat-KO
CC(=O)Nc1ccccc1/C=C/c1ccc2c(C)ccc(O)c2n1	.	.	.	.	.
CC(=O)c1ccc(OCC(O)CN2CCN(c3ccccn3)CC2)cc1 (stereo not drawn)	.	.	.	.	.
OCCC1CN(CCCn2cccn2)CCN1Cc1ccccc1 (stereo not drawn)	.	.	.	/	/
CCOC(=O)C1CCN(C2CCN(Cc3nc(-c4ccccc4)no3)CC2)CC1	.	.	80	/	/
CCN(CC)CCNC(=O)c1c(C)oc2cc(Br)c(OC)cc12	.	.	.	.	.
O=C(c1ccccc1)N1CC(COc2ccccc2)OC(c2cccnc2)O1 (stereo not drawn)	.	.	54	.	.
CCN(CC)C(=O)C1CCCN(c2ccc([N+](=O)[O-])cc2/C=N/NC(=O)c2ccc([N+](=O)[O-])cc2)C1 (stereo not drawn)	.	.	53	.	.
COc1ccc(F)cc1C(=O)C1CCCN(Cc2cccn2-c2ccccn2)C1 (stereo not drawn)	.	.	63	/	/
Cc1cccc(S(=O)(=O)c2c(N)n(/N=C/c3ccco3)c3nc4ccccc4nc23)c1	.	.	53	.	.
CCOC(=O)c1ccc(NC(=O)CN2CCN(c3ccccc3)CC2)cc1	.	.	92	.	.
CCCCCCC(=O)N/N=C(\C)Cc1ccccc1	.	.	.	.	.
CC1CCN(CCCCOc2ccc(Br)cc2)CC1	.	.	99	.	.
COc1ccc2oc(=O)c(-c3nc4ccccc4o3)cc2c1	.	.	97.6	.	.
Cc1ccc(Nc2nnc(SCC(=O)Nc3ncc(S(=O)(=O)c4ccc([N+](=O)[O-])cc4)s3)s2)cc1	.	.	55	.	.
CC(C)(CNS(C)(=O)=O)SCc1ccc(Cl)cc1	.	.	.	/	/
N#C/C(=C(/O)COC(=O)c1ccc(C#N)cc1)c1nc2ccccc2s1	.	.	.	.	.
CCN1CCCC1CNC(=O)C1CCN(C(=O)c2cc3sccc3n2Cc2ccc(F)cc2)CC1 (stereo not drawn)	.	.	90	/	/
OC(COc1ccc2c(c1)OCO2)CN1CCN(c2ccccc2)CC1 (stereo not drawn)	.	.	.	/	/
Cc1ccc(C)c(NC(=O)CSc2ccc(-c3ccco3)nn2)c1	.	.	55	.	.
CCCCn1c(N2CCC(Cc3ccccc3)CC2)nc2c1c(=O)[nH]c(=O)n2C	.	.	78	.	.
O=C(NNC1=Nc2cccc3cccc1c23)c1ccc(Br)cc1	.	.	82	/	/
Cc1onc(-c2ccccc2)c1C(=O)N(Cc1ccco1)Cc1cccs1	.	.	.	/	/
COCCN(C(=O)/C=C/c1ccccc1)c1nnc(-c2cccnc2)s1	.	.	.	/	/
COCCNC(=O)C(c1c[nH]c2ccccc12)N(C(=O)c1snc(C(N)=O)c1N)c1cccc(OC)c1 (stereo not drawn)	.	.	.	/	/
O=[N+]([O-])c1cc2c(cc1/C=N/n1cnnc1)OCO2	.	.	.	/	/
SMILES	PMI act	PMI act satM6P	Lmaj promast	HCT116 PTEN-null	HCT116 bCat-KO
COc1ccc(NC(=O)c2cc3c(=O)n(C)c4ccccc4c3s2)cc1OC	.	.	.	/	/
OC(COCc1ccc2c(c1)OCO2)CN1CCC(Cc2ccccc2)CC1 (stereo not drawn)	.	.	87	/	/
COc1cccc(NC(=O)CN(c2ccc(C)cc2)S(=O)(=O)c2c(C)nn(C)c2C)c1	.	.	.	.	.
Cc1ccsc1C(=O)OCC(=O)Nc1cccc(S(=O)(=O)N2CCOCC2)c1	.	.	.	.	.
COC(=O)c1cc(NC(=O)CC2NC3CCCCC3NC2=O)cc(C(=O)OC)c1 (stereo not drawn)	.	.	.	.	.
CCN1CCN(CC(O)COc2ccc(Cl)cc2)CC1 (stereo not drawn)	.	.	89	.	.
Cc1noc(/C=C/c2cccs2)c1S(=O)(=O)N1CCC(C(=O)NCCCN2CCCC(C)C2)CC1 (stereo not drawn)	.	.	96	/	/
CC(C)(C#CC(O)(c1ccccc1)c1ccccc1)N1CCCC1	.	.	.	/	/
